Measured values as given in ChEMBL document CHEMBL5724801, “EUbOPEN Chemogenomics Library - Multiplex” (2024).
“And” between values parts separate entries of the source, which are not always exact repeats. Identical values can stand only once.

Each molecule was assayed on U2OS (assay: Multiplex assay against U2OS). Details: human, 12 h, 1 µM, compound concentration 1 uM.
Type: toxicity, cell-based
In short: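 Values for tubulin, mitochondrial-mass and membrane-permeability phenotypes are per cents of cells with healthy nuclei. These cells were identified by CellPathfinder machine-learning gating of live cells that had been stained at seeding with Hoechst33342, BioTracker Green Microtubule Cytoskeleton Dye, MitoTracker Red and Annexin V Alexa Fluor 680 and imaged on a CQ1 microscope at 37°C and 5% CO2 after compound addition. The gating first set Hoechst high-intensity objects apart from normal cells, then split normal cells into healthy, pyknosed or fragmented nuclei, and pyknosed cells into mitotic or apoptotic.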

Row | Structure (SMILES) | Population Apoptotic (%) | Population Fragmented Nuclei (%) | Population Healthy Nuclei (%) | Population Hoechst High Intensity Objects (%) | Population Membrane Permeable-Phenotype (%) | Population Mitochondria Different-Phenotype (%) | Population Mitotic Cells (%) | Population Normal (%) | Population Pyknosed Nuclei (%) | Population Tubulin-Different-Phenotype (%)
1 | CC(=O)Nc1cccc2c1c(Sc1ccc(Cl)cc1)c(C)n2CC(=O)O [AZD1981] | 68% and 83% | 24% and 16% | 68% and 76% | 3% and 1% | 3% and 6% | 0% and 1% | 31% and 16% | 96% and 98% | 6% and 7% | 2% and 3%
2 | CC(C)(O)c1cnc(N2C[C@@]3(CCC[C@](C)(Cn4cnc5ccc(C#N)cc54)C3)OC2=O)cn1 [GSK2798745] | 63.64% and 30.77% | 3.45% and 3.94% | 87.8% and 85.83% | 0% | 0.6% and 4.59% | 0.3% and 10.09% | 36.36% and 69.23% | 100% | 8.75% and 10.24% | 1.51% and 0%

Same assay, conditions: human, 12 h, 1 µM, compound concentration 1 uM

Row | Structure (SMILES) | Total Cell Count
3 | CC(C)(O)c1cnc(N2C[C@@]3(CCC[C@](C)(Cn4cnc5ccc(C#N)cc54)C3)OC2=O)cn1 [GSK2798745] | 377 and 127

Same assay, conditions: human, 12 h, 10 µM, compound concentration 10 uM

Row | Structure (SMILES) | Population Apoptotic (%) | Population Fragmented Nuclei (%) | Population Healthy Nuclei (%) | Population Hoechst High Intensity Objects (%) | Population Membrane Permeable-Phenotype (%) | Population Mitochondria Different-Phenotype (%) | Population Mitotic Cells (%) | Population Normal (%) | Population Pyknosed Nuclei (%) | Population Tubulin-Different-Phenotype (%)
4 | CC(=O)Nc1cccc2c1c(Sc1ccc(Cl)cc1)c(C)n2CC(=O)O [AZD1981] | 83% and 80% | 25% and 19% | 66% and 76% | 2% and 3% | 8% and 10% | 0% and 3% | 16% and 20% | 97% and 96% | 7% and 4% | 1% and 5%
5 | CC(C)(O)c1cnc(N2C[C@@]3(CCC[C@](C)(Cn4cnc5ccc(C#N)cc54)C3)OC2=O)cn1 [GSK2798745] | 39.02% and 48.39% | 1.62% and 2.98% | 87.33% and 78.57% | 0% | 2.16% and 6.06% | – | 60.98% and 51.61% | 100% | 11.05% and 18.45% | 3.7% and 1.52%

Same assay, conditions: human, 12 h, 10 µM, compound concentration 10 uM

Row | Structure (SMILES) | Total Cell Count
6 | CC(=O)Nc1cccc2c1c(Sc1ccc(Cl)cc1)c(C)n2CC(=O)O [AZD1981] | 231 and 122
7 | CC(C)(O)c1cnc(N2C[C@@]3(CCC[C@](C)(Cn4cnc5ccc(C#N)cc54)C3)OC2=O)cn1 [GSK2798745] | 371 and 168

Same assay, conditions: human, 24 h, 1 µM, compound concentration 1 uM

Row | Structure (SMILES) | Population Apoptotic (%) | Population Fragmented Nuclei (%) | Population Healthy Nuclei (%) | Population Hoechst High Intensity Objects (%) | Population Membrane Permeable-Phenotype (%) | Population Mitochondria Different-Phenotype (%) | Population Normal (%) | Population Pyknosed Nuclei (%) | Population Tubulin-Different-Phenotype (%) | Total Cell Count
8 | CC(=O)Nc1cccc2c1c(Sc1ccc(Cl)cc1)c(C)n2CC(=O)O [AZD1981] | 91% and 50% | 25% and 16% | 66% and 82% | 2% and 0% | 5% and 4% | 1% and 3% | 97% and 100% | 8% and 1% | 3% and 0% | 289 and 106
9 | CC(C)(O)c1cnc(N2C[C@@]3(CCC[C@](C)(Cn4cnc5ccc(C#N)cc54)C3)OC2=O)cn1 [GSK2798745] | 40.48% and 23.53% | 1.65% and 5.56% | 89.67% and 83.95% | 0% | 0.23% and 2.94% | 0.23% and 2.94% | 100% | 8.68% and 10.49% | 0.69% and 0% | 484 and 162

Same assay, conditions: human, 24 h, 1 µM, compound concentration 1 uM

Row | Structure (SMILES) | Population Mitotic Cells (%)
10 | CC(C)(O)c1cnc(N2C[C@@]3(CCC[C@](C)(Cn4cnc5ccc(C#N)cc54)C3)OC2=O)cn1 [GSK2798745] | 59.52% and 76.47%

Same assay, conditions: human, 24 h, 10 µM, compound concentration 10 uM

Row | Structure (SMILES) | Population Apoptotic (%) | Population Fragmented Nuclei (%) | Population Healthy Nuclei (%) | Population Hoechst High Intensity Objects (%) | Population Membrane Permeable-Phenotype (%) | Population Mitochondria Different-Phenotype (%) | Population Mitotic Cells (%) | Population Normal (%) | Population Pyknosed Nuclei (%) | Population Tubulin-Different-Phenotype (%)
11 | CC(=O)Nc1cccc2c1c(Sc1ccc(Cl)cc1)c(C)n2CC(=O)O [AZD1981] | 88% and 100% | 23% and 14% | 66% and 77% | 0% | 6% and 3% | 2% and 4% | 11% and 0% | 99% | 9% and 8% | 2% and 0%
12 | CC(C)(O)c1cnc(N2C[C@@]3(CCC[C@](C)(Cn4cnc5ccc(C#N)cc54)C3)OC2=O)cn1 [GSK2798745] | 44% and 37.5% | 1.39% and 4.31% | 88.71% and 84.21% | 0.2% and 0% | 1.34% and 6.25% | 0.67% and 8.52% | 56% and 62.5% | 99.8% and 100% | 9.9% and 11.48% | 3.12% and 1.7%

Same assay, conditions: human, 24 h, 10 µM, compound concentration 10 uM

Row | Structure (SMILES) | Total Cell Count
13 | CC(=O)Nc1cccc2c1c(Sc1ccc(Cl)cc1)c(C)n2CC(=O)O [AZD1981] | 266 and 125
14 | CC(C)(O)c1cnc(N2C[C@@]3(CCC[C@](C)(Cn4cnc5ccc(C#N)cc54)C3)OC2=O)cn1 [GSK2798745] | 506 and 209

Same assay, conditions: human, 48 h, 1 µM, compound concentration 1 uM

Row | Structure (SMILES) | Population Apoptotic (%) | Population Fragmented Nuclei (%) | Population Healthy Nuclei (%) | Population Hoechst High Intensity Objects (%) | Population Membrane Permeable-Phenotype (%) | Population Mitochondria Different-Phenotype (%) | Population Mitotic Cells (%) | Population Normal (%) | Population Pyknosed Nuclei (%) | Population Tubulin-Different-Phenotype (%)
15 | CC(=O)Nc1cccc2c1c(Sc1ccc(Cl)cc1)c(C)n2CC(=O)O [AZD1981] | 91% and 81% | 16% and 9% | 74% and 82% | 1% and 3% | 6% | 2% and 0% | 8% and 18% | 98% and 96% | 9% and 7% | 4% and 1%
16 | CC(C)(O)c1cnc(N2C[C@@]3(CCC[C@](C)(Cn4cnc5ccc(C#N)cc54)C3)OC2=O)cn1 [GSK2798745] | 34.95% and 33.33% | 3.43% and 2.22% | 85.16% and 84.44% | 0% | 1.17% and 3.07% | 0.13% and 4.82% | 65.05% and 66.67% | 100% | 11.41% and 13.33% | 0.52% and 1.32%

Same assay, conditions: human, 48 h, 1 µM, compound concentration 1 uM

Row | Structure (SMILES) | Total Cell Count
17 | CC(=O)Nc1cccc2c1c(Sc1ccc(Cl)cc1)c(C)n2CC(=O)O [AZD1981] | 375 and 144

Same assay, conditions: human, 48 h, 10 µM, compound concentration 10 uM

Row | Structure (SMILES) | Population Apoptotic (%) | Population Fragmented Nuclei (%) | Population Healthy Nuclei (%) | Population Hoechst High Intensity Objects (%) | Population Membrane Permeable-Phenotype (%) | Population Mitochondria Different-Phenotype (%) | Population Mitotic Cells (%) | Population Normal (%) | Population Pyknosed Nuclei (%) | Population Tubulin-Different-Phenotype (%)
18 | CC(=O)Nc1cccc2c1c(Sc1ccc(Cl)cc1)c(C)n2CC(=O)O [AZD1981] | 100% and 85% | 18% and 14% | 75% and 73% | 2% and 1% | 7% | 2% and 4% | 0% and 15% | 97% and 98% | 5% and 11% | 4%
19 | CC(C)(O)c1cnc(N2C[C@@]3(CCC[C@](C)(Cn4cnc5ccc(C#N)cc54)C3)OC2=O)cn1 [GSK2798745] | 52.17% and 44.9% | 2.1% and 0.91% | 87.73% and 84.29% | 0% | 1.26% and 1.79% | 0.5% and 9.68% | 47.83% and 55.1% | 100% | 10.17% and 14.8% | 3.65% and 0.36%

Same assay, conditions: human, 48 h, 10 µM, compound concentration 10 uM

Row | Structure (SMILES) | Total Cell Count
20 | CC(=O)Nc1cccc2c1c(Sc1ccc(Cl)cc1)c(C)n2CC(=O)O [AZD1981] | 366 and 171
21 | CC(C)(O)c1cnc(N2C[C@@]3(CCC[C@](C)(Cn4cnc5ccc(C#N)cc54)C3)OC2=O)cn1 [GSK2798745] | 905 and 331
